Measurements reported in ChEMBL document CHEMBL3046951, “Volatile constituents from the leaves of Callicarpa japonica Thunb. and their antibacterial activities” (2004).

Key:
Format in all cases: functional
Bacillus cereus [1] = experiment: Antimicrobial activity against Bacillus cereus ATCC 11778 assessed as growth inhibition rate at 6.8 mg/l after 72 hr by spectrophotometry; conditions: ATCC 11778, 72 h, read-out: GI
Summary of the method: (§1)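 Pure volatile compounds (purity >95%; one at 90%) were tested against B. cereus ATCC 11778. The strain was grown at 30 °C in nutrient broth for 24 h, then subcultured for 18 h. Optical density was read in a Bioscreen C every 24 h for 72 h, with 10% Tween 80 as the control.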

Bacillus cereus [2] = experiment: Antimicrobial activity against Bacillus cereus ATCC 11778 assessed as growth inhibition rate at 0.68 mg/l after 72 hr by spectrophotometry; conditions: ATCC 11778, 72 h, read-out: GI; summary of the method: as §1
Bacillus cereus [3] = experiment: Antimicrobial activity against Bacillus cereus ATCC 11778 assessed as growth inhibition rate at 0.12 mg/l after 72 hr by spectrophotometry; conditions: ATCC 11778, 72 h, read-out: GI; summary of the method: as §1
Bacillus cereus [4] = experiment: Antimicrobial activity against Bacillus cereus ATCC 11778 assessed as growth inhibition rate at 0.05 mg/l after 72 hr by spectrophotometry; conditions: ATCC 11778, 72 h, read-out: GI; summary of the method: as §1
Bacillus cereus [5] = experiment: Antimicrobial activity against Bacillus cereus ATCC 11778 assessed as growth inhibition rate at 0.025 mg/l after 72 hr by spectrophotometry; conditions: ATCC 11778, 72 h, read-out: GI; summary of the method: as §1
Salmonella typhimurium [6] = experiment: Antimicrobial activity against Salmonella enterica subsp. enterica serovar Typhimurium ATCC 14028 assessed as growth inhibition rate at 6.8 mg/l after 72 hr by spectrophotometry; conditions: ATCC 14028, 72 h, read-out: GI
Summary of the method: (§2)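 Salmonella Typhimurium ATCC 14028 grown in nutrient broth at 30 °C, precultured 24 h, then subcultured 1:100 for 18 h before testing. Single volatile compounds (>95% pure) were added. OD was read every 24 h over 72 h in a Bioscreen C, with 10% Tween 80 as the comparison control.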

Salmonella typhimurium [7] = experiment: Antimicrobial activity against Salmonella enterica subsp. enterica serovar Typhimurium ATCC 14028 assessed as growth inhibition rate at 0.68 mg/l after 72 hr by spectrophotometry; conditions: ATCC 14028, 72 h, read-out: GI; summary of the method: as §2
Salmonella typhimurium [8] = experiment: Antimicrobial activity against Salmonella enterica subsp. enterica serovar Typhimurium ATCC 14028 assessed as growth inhibition rate at 0.12 mg/l after 72 hr by spectrophotometry; conditions: ATCC 14028, 72 h, read-out: GI; summary of the method: as §2
Salmonella typhimurium [9] = experiment: Antimicrobial activity against Salmonella enterica subsp. enterica serovar Typhimurium ATCC 14028 assessed as growth inhibition rate at 0.05 mg/l after 72 hr by spectrophotometry; conditions: ATCC 14028, 72 h, read-out: GI; summary of the method: as §2
Salmonella typhimurium [10] = experiment: Antimicrobial activity against Salmonella enterica subsp. enterica serovar Typhimurium ATCC 14028 assessed as growth inhibition rate at 0.025 mg/l after 72 hr by spectrophotometry; conditions: ATCC 14028, 72 h, read-out: GI; summary of the method: as §2
Listeria monocytogenes [11] = experiment: Antimicrobial activity against Listeria monocytogenes ATCC 19111 assessed as growth inhibition rate at 3.4 mg/l after 72 hr by spectrophotometry; conditions: ATCC 19111, 72 h, read-out: GI
Summary of the method: (§3)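 L. monocytogenes was grown at 30 °C in tryptic soy broth, subcultured for 18 h, and exposed to pure volatile compounds (>95% purity). Growth was followed by Bioscreen C optical density every 24 h for 72 h against a 10% Tween 80 control.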

Escherichia coli [12] = experiment: Antimicrobial activity against Escherichia coli O157:H7 ATCC 43894 assessed as growth inhibition rate at 6.8 mg/l after 72 hr by spectrophotometry; conditions: O157:H7 ATCC 43894, 72 h, read-out: GI
Escherichia coli [13] = experiment: Antimicrobial activity against Escherichia coli O157:H7 ATCC 43894 assessed as growth inhibition rate at 0.68 mg/l after 72 hr by spectrophotometry; conditions: O157:H7 ATCC 43894, 72 h, read-out: GI
Escherichia coli [14] = experiment: Antimicrobial activity against Escherichia coli O157:H7 ATCC 43894 assessed as growth inhibition rate at 0.12 mg/l after 72 hr by spectrophotometry; conditions: O157:H7 ATCC 43894, 72 h, read-out: GI
Escherichia coli [15] = experiment: Antimicrobial activity against Escherichia coli O157:H7 ATCC 43894 assessed as growth inhibition rate at 0.05 mg/l after 72 hr by spectrophotometry; conditions: O157:H7 ATCC 43894, 72 h, read-out: GI
Escherichia coli [16] = experiment: Antimicrobial activity against Escherichia coli O157:H7 ATCC 43894 assessed as growth inhibition rate at 0.025 mg/l after 72 hr by spectrophotometry; conditions: O157:H7 ATCC 43894, 72 h, read-out: GI
Staphylococcus aureus [17] = experiment: Antimicrobial activity against Staphylococcus aureus ATCC 25923 assessed as growth inhibition rate at 6.8 mg/l after 72 hr by spectrophotometry; conditions: ATCC 25923, 72 h, read-out: GI
Summary of the method: (§4)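 Staphylococcus aureus ATCC 25923 grown at 37 °C in tryptic soy broth, using an 18 h subculture of a 24 h culture. Individual leaf-volatile compounds (>95% purity) were tested. Bioscreen C optical density was recorded every 24 h for 72 h and compared with a 10% Tween 80 control.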

Staphylococcus aureus [18] = experiment: Antimicrobial activity against Staphylococcus aureus ATCC 25923 assessed as growth inhibition rate at 0.68 mg/l after 72 hr by spectrophotometry; conditions: ATCC 25923, 72 h, read-out: GI; summary of the method: as §4
Staphylococcus aureus [19] = experiment: Antimicrobial activity against Staphylococcus aureus ATCC 25923 assessed as growth inhibition rate at 0.12 mg/l after 72 hr by spectrophotometry; conditions: ATCC 25923, 72 h, read-out: GI
Vibrio parahaemolyticus [20] = experiment: Antimicrobial activity against Vibrio parahaemolyticus ATCC 33844 assessed as growth inhibition rate at 3.4 mg/l after 72 hr by spectrophotometry; conditions: ATCC 33844, 72 h, read-out: GI
Summary of the method: (§5)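 Vibrio parahaemolyticus ATCC 33844 grown at 37 °C in tryptic soy broth with 3% (w/v) NaCl, using an 18 h subculture of a 24 h culture. Pure compounds (>95% purity) were tested. Bioscreen C optical density was read every 24 h for 72 h against a 10% Tween 80 control.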

Staphylococcus aureus [21] = experiment: Antimicrobial activity against Staphylococcus aureus ATCC 25923 assessed as growth inhibition rate at 0.05 mg/l after 72 hr by spectrophotometry; conditions: ATCC 25923, 72 h, read-out: GI
Staphylococcus aureus [22] = experiment: Antimicrobial activity against Staphylococcus aureus ATCC 25923 assessed as growth inhibition rate at 0.025 mg/l after 72 hr by spectrophotometry; conditions: ATCC 25923, 72 h, read-out: GI
Salmonella typhimurium [23] = experiment: Antimicrobial activity against Salmonella enterica subsp. enterica serovar Typhimurium ATCC 14028 assessed as growth inhibition rate at 3.4 mg/l after 72 hr by spectrophotometry; conditions: ATCC 14028, 72 h, read-out: GI; summary of the method: as §2
Escherichia coli [24] = experiment: Antimicrobial activity against Escherichia coli O157:H7 ATCC 43894 assessed as growth inhibition rate at 3.4 mg/l after 72 hr by spectrophotometry; conditions: O157:H7 ATCC 43894, 72 h, read-out: GI
Staphylococcus aureus [25] = experiment: Antimicrobial activity against Staphylococcus aureus ATCC 25923 assessed as growth inhibition rate at 3.4 mg/l after 72 hr by spectrophotometry; conditions: ATCC 25923, 72 h, read-out: GI; summary of the method: as §4
Listeria monocytogenes [26] = experiment: Antimicrobial activity against Listeria monocytogenes ATCC 19111 assessed as growth inhibition rate at 6.8 mg/l after 72 hr by spectrophotometry; conditions: ATCC 19111, 72 h, read-out: GI; summary of the method: as §3
Listeria monocytogenes [27] = experiment: Antimicrobial activity against Listeria monocytogenes ATCC 19111 assessed as growth inhibition rate at 0.68 mg/l after 72 hr by spectrophotometry; conditions: ATCC 19111, 72 h, read-out: GI; summary of the method: as §3
Listeria monocytogenes [28] = experiment: Antimicrobial activity against Listeria monocytogenes ATCC 19111 assessed as growth inhibition rate at 0.12 mg/l after 72 hr by spectrophotometry; conditions: ATCC 19111, 72 h, read-out: GI; summary of the method: as §3
Listeria monocytogenes [29] = experiment: Antimicrobial activity against Listeria monocytogenes ATCC 19111 assessed as growth inhibition rate at 0.05 mg/l after 72 hr by spectrophotometry; conditions: ATCC 19111, 72 h, read-out: GI; summary of the method: as §3
Listeria monocytogenes [30] = experiment: Antimicrobial activity against Listeria monocytogenes ATCC 19111 assessed as growth inhibition rate at 0.025 mg/l after 72 hr by spectrophotometry; conditions: ATCC 19111, 72 h, read-out: GI; summary of the method: as §3
Vibrio parahaemolyticus [31] = experiment: Antimicrobial activity against Vibrio parahaemolyticus ATCC 33844 assessed as growth inhibition rate at 6.8 mg/l after 72 hr by spectrophotometry; conditions: ATCC 33844, 72 h, read-out: GI; summary of the method: as §5
Vibrio parahaemolyticus [32] = experiment: Antimicrobial activity against Vibrio parahaemolyticus ATCC 33844 assessed as growth inhibition rate at 0.68 mg/l after 72 hr by spectrophotometry; conditions: ATCC 33844, 72 h, read-out: GI; summary of the method: as §5
Vibrio parahaemolyticus [33] = experiment: Antimicrobial activity against Vibrio parahaemolyticus ATCC 33844 assessed as growth inhibition rate at 0.12 mg/l after 72 hr by spectrophotometry; conditions: ATCC 33844, 72 h, read-out: GI
Vibrio parahaemolyticus [34] = experiment: Antimicrobial activity against Vibrio parahaemolyticus ATCC 33844 assessed as growth inhibition rate at 0.05 mg/l after 72 hr by spectrophotometry; conditions: ATCC 33844, 72 h, read-out: GI
Vibrio parahaemolyticus [35] = experiment: Antimicrobial activity against Vibrio parahaemolyticus ATCC 33844 assessed as growth inhibition rate at 0.025 mg/l after 72 hr by spectrophotometry; conditions: ATCC 33844, 72 h, read-out: GI
Bacillus cereus [36] = experiment: Antimicrobial activity against Bacillus cereus ATCC 11778 assessed as growth inhibition rate at 3.4 mg/l after 72 hr by spectrophotometry; conditions: ATCC 11778, 72 h, read-out: GI; summary of the method: as §1

## C/C=C/C=C/C=O [2,4-HEXADIENAL]
Bacillus cereus [1]
  inhibition of growth at 6.8 µg/mL: 100%
Bacillus cereus [2]
  inhibition of growth at 0.68 µg/mL: 45.3%
Bacillus cereus [3]
  inhibition of growth at 0.12 µg/mL: 10.8%
Bacillus cereus [4]
  inhibition of growth at 0.05 µg/mL: 9.5%
Bacillus cereus [5]
  inhibition of growth at 0.025 µg/mL: 10.3%
Salmonella typhimurium [6]
  inhibition of growth at 6.8 µg/mL: 80.6%
Salmonella typhimurium [7]
  inhibition of growth at 0.68 µg/mL: 18.4%
Salmonella typhimurium [8]
  inhibition of growth at 0.12 µg/mL: 12.2%
Salmonella typhimurium [9]
  inhibition of growth at 0.05 µg/mL: 12.9%
Salmonella typhimurium [10]
  inhibition of growth at 0.025 µg/mL: 13.2%
Listeria monocytogenes [11]
  inhibition of growth at 3.4 µg/mL: 32.4%
Escherichia coli [12]
  inhibition of growth at 6.8 µg/mL: 20.2%
Escherichia coli [13]
  inhibition of growth at 0.68 µg/mL: 1.9%
Escherichia coli [14]
  inhibition of growth at 0.12 µg/mL: 2.1%
Escherichia coli [15]
  inhibition of growth at 0.05 µg/mL: 0.5%
Escherichia coli [16]
  inhibition of growth at 0.025 µg/mL: 0.3%
Staphylococcus aureus [17]
  inhibition of growth at 6.8 µg/mL: 90.9%
Staphylococcus aureus [18]
  inhibition of growth at 0.68 µg/mL: 8.8%
Staphylococcus aureus [19]
  inhibition of growth at 0.12 µg/mL: 6.9%
Vibrio parahaemolyticus [20]
  inhibition of growth at 3.4 µg/mL: 98.9%
Staphylococcus aureus [21]
  inhibition of growth at 0.05 µg/mL: 5.3%
Staphylococcus aureus [22]
  inhibition of growth at 0.025 µg/mL: 7.8%
Salmonella typhimurium [23]
  inhibition of growth at 3.4 µg/mL: 45.1%
Escherichia coli [24]
  inhibition of growth at 3.4 µg/mL: 12.7%
Staphylococcus aureus [25]
  inhibition of growth at 3.4 µg/mL: 89.4%
Listeria monocytogenes [26]
  inhibition of growth at 6.8 µg/mL: 41.4%
Listeria monocytogenes [27]
  inhibition of growth at 0.68 µg/mL: 9.2%
Listeria monocytogenes [28]
  inhibition of growth at 0.12 µg/mL: 7.5%
Listeria monocytogenes [29]
  inhibition of growth at 0.05 µg/mL: 3.9%
Listeria monocytogenes [30]
  inhibition of growth at 0.025 µg/mL: 3.9%
Vibrio parahaemolyticus [31]
  inhibition of growth at 6.8 µg/mL: 99.1%
Vibrio parahaemolyticus [32]
  inhibition of growth at 0.68 µg/mL: 20.3%
Vibrio parahaemolyticus [33]
  inhibition of growth at 0.12 µg/mL: 10.4%
Vibrio parahaemolyticus [34]
  inhibition of growth at 0.05 µg/mL: 5.8%
Vibrio parahaemolyticus [35]
  inhibition of growth at 0.025 µg/mL: 6.2%
Bacillus cereus [36]
  inhibition of growth at 3.4 µg/mL: 67.3%
